The test system of test [1] is Rattus norvegicus. As to the kind of experiment: Ability to inhibit growth hormone release in the anesthetized rats measured as plasma growth hormone at a dose of 0.1 ug/100 g BW. It counts as functional, organism-based. In short, it runs like this: (§1)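 Male Sprague-Dawley rats anesthetized with sodium pentobarbital were given peptide, with saline and tetradecapeptide SRIF controls, at doses of 0.003–10 µg/100 g BW. Plasma GH was measured by radioimmunoassay. Values are mean ± SEM, with the number of rats per group given.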

Test [2] relates to Rattus norvegicus. As to the kind of experiment: Ability to inhibit growth hormone release in the anesthetized rats measured as plasma growth hormone at a dose of 10 ug/100 g BW. Format: functional, organism-based. In short, it runs like this: as §1
For test [3], the system named is Rattus norvegicus. As to the kind of experiment: Ability to inhibit growth hormone release in the anesthetized rats measured as plasma growth hormone at a dose of 1 ug/100 g BW. It counts as functional, organism-based. The method in brief: as §1
The species named for test [4] is Rattus norvegicus. As to the kind of experiment: Activity is measured as concentration producing 50% inhibition of growth hormone secretion in rats. Format: functional. In short, it runs like this:
(§2)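 Primary cultures of male rat anterior pituitary cells were kept for 4 days and then exposed to peptide. GH in the medium was measured by radioimmunoassay. The EC50 (50% inhibition of GH secretion) was fitted with ALLFIT. Potency was expressed as the ratio to the EC50 of tetradecapeptide SRIF as reference standard.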

Test [5] is filed under the species Rattus norvegicus. As to the kind of experiment: Ability to inhibit growth hormone release in vitro in cultured rat anterior pituitary cells. Format: functional, Pituitary gland cell. The method in brief:
as §2

Test [6] relates to Rattus norvegicus. As to the kind of experiment: Ability to inhibit growth hormone release in vivo in sodium pentobarbital anesthetized rats. It counts as functional. The method in brief:
as §1

For test [7], the system named is Rattus norvegicus. As to the kind of experiment: Ability to inhibit growth hormone release in the anesthetized rats measured as plasma growth hormone at a dose of 0.6 ug/100 g BW. Format: functional, organism-based. The method in brief:
as §1

Test [8] deals with Rattus norvegicus. As to the kind of experiment: Ability to inhibit growth hormone release in the anesthetized rats measured as plasma growth hormone at a dose of 0.2 ug/100 g BW. Format: functional, organism-based. The method in brief: as §1
In test [9] the test system is Rattus norvegicus. As to the kind of experiment: Ability to inhibit growth hormone release in the anesthetized rats measured as plasma growth hormone at a dose of 10 ug/100 g. Format: functional, organism-based. In short, it runs like this: as §1
Test [10] deals with Rattus norvegicus. As to the kind of experiment: Ability to inhibit growth hormone release in the anesthetized rats measured as plasma growth hormone at a dose of 0.03 ug/100 g BW. Format: functional, organism-based. In short, it runs like this: as §1
Test [11] has as its system Rattus norvegicus. As to the kind of experiment: Ability to inhibit growth hormone release in the anesthetized rats measured as plasma growth hormone at a dose of 0.09 ug/100 g BW. Format: functional, organism-based. The method in brief: as §1
The subject of test [12] is Rattus norvegicus. As to the kind of experiment: Ability to inhibit growth hormone release in the anesthetized rats measured as plasma growth hormone at a dose of 0.01 ug/100 g BW. It counts as functional, organism-based. In short, it runs like this: as §1
Test [13] concerns Rattus norvegicus. As to the kind of experiment: Ability to inhibit growth hormone release in the anesthetized rats measured as plasma growth hormone ata dose of 0.01 ug/100 g BW. Format: functional, organism-based. The method in brief:
as §1

Some results are limits rather than exact numbers.

For the compound `CC(C)[C@@H]1CN[C@@H](C(=O)N[C@H](C(N)=O)[C@@H](C)O)CSSC[C@H](NC(=O)[C@@H](N)Cc2ccccc2)C(=O)N[C@@H](Cc2ccc(O)cc2)C(=O)N[C@H](Cc2c[nH]c3ccccc23)C(=O)N[C@@H](CCCCN)C(=O)N1`, the values for the Plasma GH in [1], in test [2] and in test [3] were 381 ng/mL, 225 ng/mL and 266 ng/mL, respectively.
With `CC(C)[C@@H]1NC(=O)[C@H](CCCCN)NC(=O)[C@@H](Cc2c[nH]c3ccccc23)NC(=O)[C@H](Cc2ccc(O)cc2)NC(=O)[C@@H](NC[C@@H](N)Cc2ccccc2)CSSC[C@@H](C(=O)N[C@H](C(N)=O)[C@@H](C)O)NC1=O`, the ED50 in test [4] stood at 6.1 nM. In addition, the Potency in [5] was 1.01%; in [6], 160%.
On to `CC(C)[C@H]1NC(=O)[C@H](CCCCN)NC(=O)[C@@H](Cc2c[nH]c3ccccc23)NC(=O)[C@H](Cc2ccc(O)cc2)NC(=O)[C@@H](NC[C@@H](N)Cc2ccccc2)CSSC[C@H](C(=O)N[C@H](C(N)=O)[C@@H](C)O)NC1=O`, for which the values for the Plasma GH in test [7] and in test [8] were 90 ng/mL and 185 ng/mL, respectively.
In the case of `CC(C)[C@H]1NC(=O)[C@H](CCCCN)NC(=O)[C@@H](Cc2c[nH]c3ccccc23)NC[C@H](Cc2ccc(O)cc2)NC(=O)[C@@H](NC(=O)[C@@H](N)Cc2ccccc2)CSSC[C@H](C(=O)N[C@H](C(N)=O)[C@@H](C)O)NC1=O`, the Plasma GH in test [1] is 307 ng/mL; in test [2] it was 137 ng/mL; in test [3] it was 176 ng/mL.
Regarding `CC(C)[C@H]1NC(=O)[C@H](CCCCN)NC[C@@H](Cc2c[nH]c3ccccc23)NC(=O)[C@H](Cc2ccc(O)cc2)NC(=O)[C@@H](NC(=O)[C@@H](N)Cc2ccccc2)CSSC[C@H](C(=O)N[C@H](C(N)=O)[C@@H](C)O)NC1=O`, the results for the Plasma GH in test [1], in test [2] and in test [3] were 325 ng/mL, 265 ng/mL and 348 ng/mL, respectively.
In [4], `CC(C)[C@@H]1CN[C@H](C(=O)N[C@H](C(N)=O)[C@@H](C)O)CSSC[C@H](NC(=O)[C@H](N)Cc2ccccc2)C(=O)N[C@@H](Cc2ccc(O)cc2)C(=O)N[C@H](Cc2c[nH]c3ccccc23)C(=O)N[C@@H](CCCCN)C(=O)N1` gave an ED50 of 350 nM. Besides, the Potency in test [5] is recorded as 0.02%; in test [6], 2%.
As for `CC(C)[C@@H]1NC[C@H](CCCCN)NC(=O)[C@@H](Cc2c[nH]c3ccccc23)NC(=O)[C@H](Cc2ccc(O)cc2)NC(=O)[C@@H](NC(=O)[C@H](N)Cc2ccccc2)CSSC[C@@H](C(=O)N[C@H](C(N)=O)[C@@H](C)O)NC1=O`, the ED50 in test [4] is 0.092 nM. The values for the Potency in test [5] and in test [6] were 67.27% and 434%, respectively.
As to `CC(C)[C@@H]1CN[C@@H](C(=O)N[C@H](C(N)=O)[C@@H](C)O)CSSC[C@H](NC(=O)[C@@H](N)Cc2ccccc2)C(=O)N[C@@H](Cc2ccc(O)cc2)C(=O)N[C@H](Cc2c[nH]c3ccccc23)CN[C@@H](CCCCN)C(=O)N1`, the Plasma GH in test [1] stood at 509 ng/mL; in test [9] it was 325 ng/mL; in test [3], 393 ng/mL.
As to `CC(C)[C@H]1NC[C@H](CCCCN)NC(=O)[C@@H](Cc2c[nH]c3ccccc23)NC(=O)[C@H](Cc2ccc(O)cc2)NC(=O)[C@@H](NC(=O)[C@@H](N)Cc2ccccc2)CSSC[C@H](C(=O)N[C@H](C(N)=O)[C@@H](C)O)NC1=O`, the Plasma GH in test [10] was 174 ng/mL; in test [11], 120 ng/mL.
As for `CC(C)[C@@H]1NC(=O)[C@H](CCCCN)NC[C@@H](Cc2c[nH]c3ccccc23)NC(=O)[C@H](Cc2ccc(O)cc2)NC(=O)[C@@H](NC(=O)[C@H](N)Cc2ccccc2)CSSC[C@@H](C(=O)N[C@H](C(N)=O)[C@@H](C)O)NC1=O`, in [4], the ED50 amounted to 190 nM. In addition, the Potency in [5] came to 0.03%; in test [6] it was 2%.
Compound `CC(C)[C@@H]1NC[C@H](CCCCN)NC(=O)[C@@H](Cc2c[nH]c3ccccc23)NC(=O)[C@H](Cc2ccc(O)cc2)NC[C@@H](NC(=O)[C@H](N)Cc2ccccc2)CSSC[C@@H](C(=O)N[C@H](C(N)=O)[C@@H](C)O)NC1=O` gave an ED50 in [4] of 6.3 nM. Further, the Potency in test [5] is reported as 0.98%; in test [6], 65%.
On to `CC(C)[C@H]1NC[C@H](CCCCN)NC(=O)[C@@H](Cc2c[nH]c3ccccc23)NC(=O)[C@H](Cc2ccc(O)cc2)NC[C@@H](NC(=O)[C@@H](N)Cc2ccccc2)CSSC[C@H](C(=O)N[C@H](C(N)=O)[C@@H](C)O)NC1=O`, for which the Plasma GH in [12] is 258 ng/mL; in [1], 250 ng/mL; in [3] it was 124 ng/mL.
`CC(C)[C@@H]1NC(=O)[C@H](CCCCN)NC(=O)[C@@H](Cc2c[nH]c3ccccc23)NC[C@H](Cc2ccc(O)cc2)NC(=O)[C@@H](NC(=O)[C@H](N)Cc2ccccc2)CSSC[C@@H](C(=O)N[C@H](C(N)=O)[C@@H](C)O)NC1=O` yielded an ED50 in [4] of 9.1 nM. The figures for the Potency in test [5] and in test [6] were 0.68% and 20%, respectively.
For the compound `CC(C)[C@H]1NC[C@H](CCCCN)NC(=O)[C@@H](Cc2c[nH]c3ccccc23)NC(=O)[C@H](Cc2ccc(O)cc2)NC[C@@H](NC(=O)[C@@H](N)Cc2ccc3ccccc3c2)CSSC[C@H](C(=O)N[C@H](C(N)=O)[C@@H](C)O)NC1=O`, the figures for the Plasma GH in test [1], in test [13] and in test [3] were 291 ng/mL, 433 ng/mL and 133 ng/mL, respectively.
For `CC(C)[C@@H]1NC[C@H](CCCCN)NC(=O)[C@@H](Cc2c[nH]c3ccccc23)NC(=O)[C@H](Cc2ccc(O)cc2)NC[C@@H](NC(=O)[C@H](N)Cc2ccc3ccccc3c2)CSSC[C@@H](C(=O)N[C@H](C(N)=O)[C@@H](C)O)NC1=O`, the ED50 in [4] stood at 1.8 nM. Moreover, the Potency in test [5] is given as 3.44%; in test [6], 50%.
Consider `CC(C)[C@H]1NC(=O)[C@H](CCCCN)NC(=O)[C@@H](Cc2c[nH]c3ccccc23)NC(=O)[C@H](Cc2ccc(O)cc2)NC(=O)[C@@H](NC(=O)[C@@H](N)Cc2ccccc2)CSSC[C@H](CN[C@H](C(N)=O)[C@@H](C)O)NC1=O`, for which the results for the Plasma GH in test [7] and in test [8] were 156 ng/mL and 248 ng/mL, respectively.
On to `CC(C)[C@@H]1CN[C@H](C(=O)N[C@H](C(N)=O)[C@@H](C)O)CSSC[C@H](NC(=O)[C@H](N)Cc2ccccc2)C(=O)N[C@@H](Cc2ccc(O)cc2)C(=O)N[C@H](Cc2c[nH]c3ccccc23)CN[C@@H](CCCCN)C(=O)N1`, for which the ED50 in [4] is more than 1000 nM. Besides, the Potency in [5] is recorded as less than 0.001%; in [6] it was 2%.
In turn, `CC(C)[C@@H]1NC(=O)[C@H](CCCCN)NC(=O)[C@@H](Cc2c[nH]c3ccccc23)NC(=O)[C@H](Cc2ccc(O)cc2)NC(=O)[C@@H](NC(=O)[C@H](N)Cc2ccccc2)CSSC[C@H](CN[C@H](C(N)=O)[C@@H](C)O)NC1=O` came in with an ED50 in test [4] of 15 nM. In addition, the Potency in test [5] came out at 0.41%; in [6] it was 73%.
In [4], `CC(C)[C@@H]1NC(=O)[C@H](CCCCN)NC(=O)[C@@H](Cc2c[nH]c3ccccc23)NC(=O)[C@H](Cc2ccc(O)cc2)NC[C@@H](NC(=O)[C@H](N)Cc2ccccc2)CSSC[C@@H](C(=O)N[C@H](C(N)=O)[C@@H](C)O)NC1=O` had an ED50 of 0.35 nM. Moreover, the Potency is given as 17.43% in [5] and 1960% in [6].
Regarding `CC(C)[C@H]1NC(=O)[C@H](CCCCN)NC(=O)[C@@H](Cc2c[nH]c3ccccc23)NC(=O)[C@H](Cc2ccc(O)cc2)NC[C@@H](NC(=O)[C@@H](N)Cc2ccccc2)CSSC[C@H](C(=O)N[C@H](C(N)=O)[C@@H](C)O)NC1=O`, the Plasma GH amounted to 146 ng/mL in test [12] and 98 ng/mL in test [10].
